Experimental data: ChEMBL document CHEMBL3588764, “Fluoro-substituted phenylazocarboxamides: Dopaminergic behavior and N-arylating properties for irreversible binding” (Bioorg Med Chem, 2015)

How the values were obtained:
Homo sapiens [1] = species on record: Homo sapiens; assay: Selectivity index, ratio of Ki for human dopamine D2 long receptor to Ki for human dopamine D3 receptor
In short: (§1)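 Ratio of Ki at D2long or D2short to Ki at D3, with both Ki values from [³H]spiperone competition on CHO membranes stably expressing the human receptors.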

Homo sapiens [2] = species on record: Homo sapiens; assay: Selectivity index, ratio of Ki for human dopamine D2 short receptor to Ki for human dopamine D3 receptor; in short: as §1
D(3) dopamine receptor [3] = molecular target: T1, D(3) dopamine receptor (Homo sapiens, UniProt P35462); assay: Activation of wild type human dopamine D3 receptor expressed in HEK293 cells co-expressing GaqG66Di5- incubated for 120 mins by scintillation counting based myo-[3H]inositol phosphate accumulation assay; assay type: functional, cell-based
T1 sequence (P35462 whole entry): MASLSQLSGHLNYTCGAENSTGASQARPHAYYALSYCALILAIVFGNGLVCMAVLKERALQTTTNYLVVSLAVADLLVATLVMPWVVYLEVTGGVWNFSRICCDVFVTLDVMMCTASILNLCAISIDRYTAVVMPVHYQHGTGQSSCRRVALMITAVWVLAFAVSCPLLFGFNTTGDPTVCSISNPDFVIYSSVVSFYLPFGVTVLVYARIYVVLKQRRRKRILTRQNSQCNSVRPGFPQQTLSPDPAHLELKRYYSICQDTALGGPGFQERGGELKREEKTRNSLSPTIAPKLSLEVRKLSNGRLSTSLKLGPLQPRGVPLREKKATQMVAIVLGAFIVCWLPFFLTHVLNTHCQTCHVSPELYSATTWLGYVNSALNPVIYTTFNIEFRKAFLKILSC

D(3) dopamine receptor [4] = molecular target: T1, D(3) dopamine receptor; assay: Activation of wild type human dopamine D3 receptor expressed in HEK293 cells co-expressing GaqG66Di5- incubated for 120 mins by scintillation counting based myo-[3H]inositol phosphate accumulation assay relative to quinpirole; assay type: functional, cell-based
In short: (§2)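 HEK293T cells transiently co-transfected with human D3 (wild type or L89K mutant) plus GαqG66Di5; 24 h later seeded and labelled with myo-[³H]inositol. Next day, compounds in Tris/EDTA/MgCl2/DTT buffer pH 7.4 with 10 mM LiCl for 120 min at 37 °C. Total IP isolated by anion exchange and counted by scintillation; expressed as fold over basal (unstimulated = 1).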

D(3) dopamine receptor [5] = molecular target: D(3) dopamine receptor (Homo sapiens, UniProt P35462, L89K); assay: Activation of human dopamine D3 receptor L89K mutant expressed in HEK293 cells co-expressing GaqG66Di5- incubated for 120 mins by scintillation counting based myo-[3H]inositol phosphate accumulation assay; assay type: functional, cell-based
Chain of D(3) dopamine receptor (Homo sapiens, UniProt P35462, L89K) (P35462 as listed by the source L89K): as the sequence (P35462 whole entry) above, with G9S, L89K counted along it

[6] = test system: D(3) dopamine receptor (Homo sapiens), P35462 [L89K]; assay: Activation of human dopamine D3 receptor L89K mutant expressed in HEK293 cells co-expressing GaqG66Di5- incubated for 120 mins by scintillation counting based myo-[3H]inositol phosphate accumulation assay relative to control; assay type: functional, cell-based; in short: as §2
Chain of D(3) dopamine receptor (Homo sapiens), P35462 [L89K] (P35462 as listed by the source): as the sequence (P35462 whole entry) above, with G9S, L89K counted along it

D(2) dopamine receptor [7] = molecular target: T2, D(2) dopamine receptor (Homo sapiens, UniProt P14416); assay: Displacement of [3H]spiperone from human dopamine D2 long receptor expressed in CHO cell membranes
T2 sequence (P14416 whole entry): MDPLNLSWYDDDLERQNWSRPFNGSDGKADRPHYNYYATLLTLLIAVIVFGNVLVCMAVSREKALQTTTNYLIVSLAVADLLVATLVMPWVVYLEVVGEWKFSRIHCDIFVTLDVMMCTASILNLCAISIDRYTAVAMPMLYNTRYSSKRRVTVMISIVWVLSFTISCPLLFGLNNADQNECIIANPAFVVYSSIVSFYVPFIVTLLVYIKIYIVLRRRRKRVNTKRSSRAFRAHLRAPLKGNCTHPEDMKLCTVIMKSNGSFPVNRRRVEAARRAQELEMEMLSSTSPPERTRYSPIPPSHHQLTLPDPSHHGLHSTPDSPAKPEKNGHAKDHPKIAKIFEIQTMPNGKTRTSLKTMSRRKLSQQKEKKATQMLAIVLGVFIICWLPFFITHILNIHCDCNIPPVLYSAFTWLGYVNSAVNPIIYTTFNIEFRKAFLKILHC
In short: (§3)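 Membranes of CHO cells stably expressing each human receptor; [³H]spiperone final 0.1–0.2 nM (D2long), 0.2 nM (D2short), 0.2–0.4 nM (D3), 0.15–0.35 nM (D4.4), set by K_D. Protein per well 4–6, 1–4, 1–6 and 5–6 µg respectively. EC50 from competition curves by non-linear regression, converted to Ki with Cheng–Prusoff; Ki mean of 3–7 independent experiments in triplicate.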

D(2) dopamine receptor [8] = molecular target: T2, D(2) dopamine receptor; assay: Displacement of [3H]spiperone from human dopamine D2 short receptor expressed in CHO cell membranes; in short: as §3
D(3) dopamine receptor [9] = molecular target: T1, D(3) dopamine receptor; assay: Displacement of [3H]spiperone from human dopamine D3 receptor expressed in CHO cell membranes; in short: as §3
D(4) dopamine receptor = molecular target: T3, D(4) dopamine receptor (Homo sapiens, UniProt P21917); assay: Displacement of [3H]spiperone from human dopamine D4.4 receptor expressed in CHO cell membranes; in short: as §3
T3 sequence (P21917 whole entry): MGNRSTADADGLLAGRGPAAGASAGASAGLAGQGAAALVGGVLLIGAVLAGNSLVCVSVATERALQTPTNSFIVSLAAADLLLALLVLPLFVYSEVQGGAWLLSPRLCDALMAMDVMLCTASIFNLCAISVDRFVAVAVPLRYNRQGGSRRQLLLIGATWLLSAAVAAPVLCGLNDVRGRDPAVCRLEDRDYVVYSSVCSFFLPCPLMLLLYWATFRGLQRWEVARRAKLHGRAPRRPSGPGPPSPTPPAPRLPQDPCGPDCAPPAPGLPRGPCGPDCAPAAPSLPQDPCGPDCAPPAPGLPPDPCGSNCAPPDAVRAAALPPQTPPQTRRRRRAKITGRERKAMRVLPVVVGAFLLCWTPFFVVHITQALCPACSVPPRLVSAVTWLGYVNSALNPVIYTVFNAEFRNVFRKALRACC

[10] = molecular target: 5-hydroxytryptamine receptor 2A (Homo sapiens, UniProt P28223); assay: Displacement of [3H]ketanserin from human 5HT2A receptor expressed in HEK293 cell membranes
Chain of 5-hydroxytryptamine receptor 2A (P28223 whole entry): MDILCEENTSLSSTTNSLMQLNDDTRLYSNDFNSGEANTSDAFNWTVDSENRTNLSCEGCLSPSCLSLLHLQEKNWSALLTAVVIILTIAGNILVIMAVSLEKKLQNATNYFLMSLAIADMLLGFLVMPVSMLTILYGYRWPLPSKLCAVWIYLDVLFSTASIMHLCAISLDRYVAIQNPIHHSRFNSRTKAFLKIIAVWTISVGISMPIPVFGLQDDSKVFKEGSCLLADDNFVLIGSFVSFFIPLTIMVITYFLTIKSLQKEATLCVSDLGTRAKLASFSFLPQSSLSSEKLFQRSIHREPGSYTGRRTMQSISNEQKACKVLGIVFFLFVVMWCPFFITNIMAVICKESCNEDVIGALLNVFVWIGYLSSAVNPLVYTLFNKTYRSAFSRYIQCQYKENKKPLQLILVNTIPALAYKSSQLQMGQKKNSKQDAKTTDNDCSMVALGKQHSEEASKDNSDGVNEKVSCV
In short: (§4)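 Homogenates from HEK 293 cells transiently transfected (calcium phosphate) with the human receptor gene in pcDNA3.1. [³H]SCH23390 at 0.3–0.7 nM (D1) or 0.4–0.5 nM (D5); [³H]ketanserin at 0.3–0.5 nM (5-HT2A). Competition curves fitted by non-linear regression, EC50 converted to Ki via Cheng–Prusoff.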

[11] = Displacement of [3H]prazosin from porcine cerebral cortex alpha1 adrenoceptor; assay type: tissue-based, Sus scrofa
D(1A) dopamine receptor = D(1A) dopamine receptor (Homo sapiens, UniProt P21728); assay: Displacement of [3H]SCH23390 from human dopamine D1 receptor expressed in HEK293 cell membranes; in short: as §4
Chain of D(1A) dopamine receptor (P21728 whole entry): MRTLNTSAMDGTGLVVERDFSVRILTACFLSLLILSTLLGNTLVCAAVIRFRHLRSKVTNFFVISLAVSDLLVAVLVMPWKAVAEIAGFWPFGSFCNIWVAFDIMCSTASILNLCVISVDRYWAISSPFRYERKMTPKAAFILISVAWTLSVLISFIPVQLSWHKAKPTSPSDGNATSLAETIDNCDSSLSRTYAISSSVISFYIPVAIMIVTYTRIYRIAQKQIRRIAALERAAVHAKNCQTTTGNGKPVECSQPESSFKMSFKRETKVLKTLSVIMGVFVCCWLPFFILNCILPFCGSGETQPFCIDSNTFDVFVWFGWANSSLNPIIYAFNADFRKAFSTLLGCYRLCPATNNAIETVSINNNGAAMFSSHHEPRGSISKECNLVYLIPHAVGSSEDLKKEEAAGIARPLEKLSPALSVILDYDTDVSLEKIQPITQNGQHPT

D(1B) dopamine receptor = D(1B) dopamine receptor (Homo sapiens, UniProt P21918); assay: Displacement of [3H]SCH23390 from human dopamine D5 receptor expressed in HEK293 cell membranes; in short: as §4
Chain of D(1B) dopamine receptor (P21918 whole entry): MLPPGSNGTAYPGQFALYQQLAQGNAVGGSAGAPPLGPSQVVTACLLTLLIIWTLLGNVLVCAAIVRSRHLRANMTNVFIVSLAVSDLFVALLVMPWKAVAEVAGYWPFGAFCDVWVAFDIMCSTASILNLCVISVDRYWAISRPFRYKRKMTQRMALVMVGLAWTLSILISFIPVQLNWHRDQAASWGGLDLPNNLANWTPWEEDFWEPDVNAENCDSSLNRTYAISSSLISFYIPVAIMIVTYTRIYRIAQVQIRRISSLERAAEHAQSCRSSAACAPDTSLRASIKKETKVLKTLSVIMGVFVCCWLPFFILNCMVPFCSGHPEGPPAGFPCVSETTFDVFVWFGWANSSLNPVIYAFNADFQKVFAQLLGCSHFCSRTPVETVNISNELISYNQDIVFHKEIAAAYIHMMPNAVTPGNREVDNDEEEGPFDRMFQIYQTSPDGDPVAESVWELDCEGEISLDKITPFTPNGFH

[12] = Displacement of [3H][…] from porcine cerebral cortex 5HT1A receptor; assay type: tissue-based, Sus scrofa
In short: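 Porcine cerebral cortex homogenates as receptor source; [³H][…] at 0.2–0.33 nM for 5-HT1A. Protein measured by Lowry against bovine serum albumin. Competition curves fitted by non-linear regression, EC50 converted to Ki via Cheng–Prusoff.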

Row | Ratio Ki (Homo sapiens [1]) | Ratio Ki (Homo sapiens [2]) | EC50 (D(3) dopamine receptor [3]) [nM] | Efficacy (D(3) dopamine receptor [4]) [%] | EC50 (D(3) dopamine receptor [5]) [nM] | Efficacy [6] [%] | Ki (D(2) dopamine receptor [7]) [nM] | Ki (D(2) dopamine receptor [8]) [nM] | Ki (D(3) dopamine receptor [9]) [nM] | Ki (D(4) dopamine receptor) [nM] | Ki [10] [nM] | Ki [11] [nM] | Ki (D(1A) dopamine receptor) [nM] | Ki (D(1B) dopamine receptor) [nM] | Ki [12] [nM] | Structure (SMILES)
1 | 13 | 6.5 | 6.1 | 94 | 79 | 77 | 25 | 13 | 2 | 31 |  |  |  |  |  | CCCN(CCCCNC(=O)/N=N/c1ccc(F)c(F)c1)C1Cc2ccccc2C1
2 | 4.7 | 6.8 |  |  |  |  | 6.6 | 9.5 | 1.4 | 47 |  |  |  |  |  | COc1ccccc1N1CCN(CCCCNC(=O)/N=N/c2cc(F)c(F)c(F)c2)CC1
3 | 10 | 16 |  |  |  |  | 7.5 | 12 | 0.72 | 36 |  |  |  |  |  | COc1ccccc1N1CCN(CCCCNC(=O)/N=N/c2ccc(F)c(F)c2)CC1
4 | 3.6 | 2.9 |  |  |  |  | 5 | 4 | 1.4 | 0.99 |  |  |  |  |  | CCCN(CCNC(=O)/N=N/c1ccc(F)cc1)C1Cc2ccccc2C1
5 | 3.1 | 0.93 |  |  |  |  | 43 | 13 | 14 | 1.4 | 210 | 58 | 2200 | 11000 | 4.3 | CCCN(CCNC(=O)/C=C/c1ccc(F)cc1)C1Cc2ccccc2C1
6 | 61 | 9.4 |  |  |  |  | 19 | 2.9 | 0.31 | 16 | 89 | 120 | 1300 | 2900 | 5 | CCCN(CCCCNC(=O)/C=C/c1ccc(F)cc1)C1Cc2ccccc2C1
7 | 27 | 42 | 2.6 | 84 | 68 | 81 | 23 | 36 | 0.85 | 34 | 550 | 170 | 3300 | 7000 | 5.8 | CCCN(CCCCNC(=O)/N=N/c1ccc(F)cc1)C1Cc2ccccc2C1
8 | 1.4 | 3 |  |  |  |  | 3.9 | 8.5 | 2.8 | 2 |  |  |  |  |  | CCCN(CCNC(=O)/N=N/c1ccc(F)c(F)c1)C1Cc2ccccc2C1
9 | 1.3 | 0.84 |  |  |  |  | 110 | 73 | 87 | 10 | 510 | 900 | 2600 | 3800 | 3.3 | CCCN(CCNC(=O)/N=N/c1cc(F)c(F)c(F)c1)C1Cc2ccccc2C1
10 | 8.2 | 2.4 | 11 | 90 | 114 | 101 | 40 | 12 | 4.9 | 40 |  |  |  |  |  | CCCN(CCCCNC(=O)/N=N/c1cc(F)c(F)c(F)c1)C1Cc2ccccc2C1

Row | Structure (SMILES) | Ratio Ki (Homo sapiens [1]) | Ratio Ki (Homo sapiens [2]) | EC50 (D(3) dopamine receptor [3]) [nM] | Efficacy (D(3) dopamine receptor [4]) [%] | EC50 (D(3) dopamine receptor [5]) [nM] | Efficacy [6] [%] | Ki (D(2) dopamine receptor [7]) [nM] | Ki (D(2) dopamine receptor [8]) [nM] | Ki (D(3) dopamine receptor [9]) [nM] | Ki (D(4) dopamine receptor) [nM] | Ki [10] [nM] | Ki [11] [nM] | Ki (D(1A) dopamine receptor) [nM] | Ki (D(1B) dopamine receptor) [nM] | Ki [12] [nM]
11 | COc1ccccc1N1CCN(CCCCNC(=O)/N=N/c2ccc(F)cc2)CC1 | 13 | 11 |  |  |  |  |  | 34 | 3 |  |  | 5.2 |  |  | 3.3
